Where a SMILES comes first, the peptide text is derived from it. Bridges are numbered along the chain shown (N, C = ends). Where no end group is shown, it is not given here. [ ]: non-standard residue; d: D form. S5 = C=CCCC[C@](C)(N)C(=O)O
Assays:
[1] = molecular target: T1, VDR-mediated transcription in MCF-7 cells expressing the VDR (Homo sapiens, UniProt P11473); assay: Dual-luciferase reporter gene assay of VDR-mediated transcription; format: cell-based; conditions: 3 μM peptide, 30 nM calcitriol defined as 100%, 16 h incubation
T1 sequence (P11473 1-427): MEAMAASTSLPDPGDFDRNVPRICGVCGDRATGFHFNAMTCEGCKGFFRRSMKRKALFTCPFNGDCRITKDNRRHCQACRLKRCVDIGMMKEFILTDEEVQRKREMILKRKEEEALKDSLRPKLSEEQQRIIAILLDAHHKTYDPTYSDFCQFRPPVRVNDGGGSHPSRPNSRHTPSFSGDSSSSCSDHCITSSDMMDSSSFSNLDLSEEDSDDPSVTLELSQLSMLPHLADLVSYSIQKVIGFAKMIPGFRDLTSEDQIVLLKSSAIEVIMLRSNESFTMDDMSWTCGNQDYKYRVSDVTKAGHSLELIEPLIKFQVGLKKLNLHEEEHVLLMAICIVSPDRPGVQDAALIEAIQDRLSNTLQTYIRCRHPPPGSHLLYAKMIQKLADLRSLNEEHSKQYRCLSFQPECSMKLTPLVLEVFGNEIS
How it was run: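 MCF-7 cells (RPMI-1640, 10% heat-inactivated FBS, 1% penicillin/streptomycin) seeded at 4×10^4 cells/well and cultured 24 h. Cells were co-transfected by lipofection with a VDRE-firefly luciferase reporter and SV40-Renilla luciferase control. After 8 h, test compound was added with 1α,25(OH)₂D₃ (30 nM) for 16 h. Dual-luciferase activity was read in lysates, with 30 nM calcitriol activation set as 100%.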

MCF-7 cells = assay: Confocal microscope observation of intracellular localization; format: cell-based; conditions: peptide 1 μM with LysoTracker 70 nM for 2 h, Figure S8
How it was run: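 MCF-7 cells grown in RPMI-1640 with 10% heat-inactivated FBS and 1% penicillin/streptomycin, then plated on glass-bottom dishes. They were co-incubated 2 h with peptide and LysoTracker, then stained with Hoechst33342 for 5 min and washed with PBS before confocal imaging.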

HL-60 cells = assay: NBT reduction assay of VDR-mediated cell differentiation; format: cell-based; conditions: 1 μM peptide with 30 nM VD3, 48 h, NBT-positive cells counted
How it was run: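 HL-60 cells in RPMI-1640 with 10% heat-inactivated FBS were treated 48 h with VD₃ (30 nM) with or without peptide. Cells were then stained with 1 mg/mL NBT plus 320 nM PMA for 30 min at 37 °C. NBT-positive cells were counted microscopically among more than 200 cells and expressed as a percentage. Data are means ± SD of three independent experiments.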

[2] = molecular target: ligand binding domain of rat VDR with a deleted loop region (Ser165–Pro211) (rat) (UniProt P13053); assay: fluorescence polarisation
Sequence of ligand binding domain of rat VDR with a deleted loop region (Ser165–Pro211) (rat) (P13053 212-423, stated change not applied): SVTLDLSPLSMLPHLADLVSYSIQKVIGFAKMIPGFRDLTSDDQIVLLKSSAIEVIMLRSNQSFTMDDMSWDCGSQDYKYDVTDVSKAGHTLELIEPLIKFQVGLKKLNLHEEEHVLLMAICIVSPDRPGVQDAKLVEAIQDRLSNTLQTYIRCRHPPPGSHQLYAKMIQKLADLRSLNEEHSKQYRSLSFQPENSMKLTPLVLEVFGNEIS

Compound	% Inhibition at 3 μM of VDR-mediated transcriptional activity [1]	intracellular localization (confocal microscopy) (MCF-7 cells)	inhibition of HL-60 cell differentiation at 1 μM (HL-60 cells)	relative value of IC50 (to SRC2-3) [2]
CC(C)C[C@H](NC(=O)[C@H](CC(C)C)NC(=O)[C@]1(C)CCCC=CCCC[C@](C)(NC(=O)[C@H](CC(N)=O)NC(=O)[C@H](CCC(=O)O)NC(=O)[C@@H](N)CCCCN)C(=O)N[C@@H](CC(C)C)C(=O)N[C@@H](CC(C)C)C(=O)N[C@@H](CCCNC(=N)N)C(=O)N1)C(=O)N[C@@H](CC(=O)O)C(=O)N[C@@H](CCCCN)C(=O)N[C@@H](CC(=O)O)C(=O)NCC(=O)NCC(=O)NCC(=O)N[C@@H](CCCNC(=N)N)C(=O)N[C@@H](CCCNC(=N)N)C(=O)N[C@@H](CCCNC(=N)N)C(=O)N[C@@H](CCCNC(=N)N)C(=O)N[C@@H](CCCNC(=N)N)C(=O)N[C@@H](CCCNC(=N)N)C(=O)N[C@@H](CCCNC(=N)N)C(=O)N[C@@H](CCCNC(=N)N)C(=O)N[C@@H](CCCNC(=N)N)C(N)=O [Peptide 23] (H-KEN[S5]LLR[S5]LLDKDGGGRRRRRRRRR-NH2; staple 4-8)	44.3%	localized in the endosome	–	–
CC(C)C[C@H](NC(=O)[C@H](C)NC(=O)[C@H](CC(N)=O)NC(=O)[C@H](CCC(=O)O)NC(=O)[C@@H](N)CCCCN)C(=O)N[C@@H](CC(C)C)C(=O)N[C@@H](CCCNC(=N)N)C(=O)N[C@@]1(C)CCCC=CCCC[C@@](C)(C(=O)N[C@@H](CC(=O)O)C(=O)NCC(=O)NCC(=O)NCC(=O)N[C@@H](CCCNC(=N)N)C(=O)N[C@@H](CCCNC(=N)N)C(=O)N[C@@H](CCCNC(=N)N)C(=O)N[C@@H](CCCNC(=N)N)C(=O)N[C@@H](CCCNC(=N)N)C(=O)N[C@@H](CCCNC(=N)N)C(=O)N[C@@H](CCCNC(=N)N)C(=O)N[C@@H](CCCNC(=N)N)C(=O)N[C@@H](CCCNC(=N)N)C(N)=O)NC(=O)[C@H](CC(=O)O)NC(=O)[C@H](CC(C)C)NC(=O)[C@H](CC(C)C)NC1=O [Peptide 24]	–	broadly localized over the entire cell	did not inhibit cell differentiation	–
KENALLRYLLDKDGGGRRRRRRRRR-NH2 [Peptide 21]	–	–	did not inhibit cell differentiation	–
SRC2-3 peptide	–	–	–	1

Reference: article PMC9774327 (ACS Omega, 2022)
